Each structure is given as a SMILES string.

A short description of the data set: Metabolic stability in human liver microsomes assessed as compound remaining preincubated for 5 mins in presence of NADPH regeneration system followed by HLM addition measured after 240 mins by LC-MS analysis. Conditions: read-out: Stabilty. The data set is classed as ADME, Microsome. In a few lines:
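Compounds were incubated with human liver microsomes and sampled at 0, 10, 20, 30, 60, 120, 180 and 240 min. Degradation and metabolite formation were followed by LC-MS, ESI(+). Run in triplicate; mean with standard deviation reported.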
On to `CCNC(=O)[C@H](CCC1CCCCC1)NC(=O)c1ccc(CNC(=O)c2cnn(-c3ccccc3)c2N)cc1`, for which the remaining at 4 h is 64%.

On to `Nc1c(C(=O)NCc2ccc(C(=O)N[C@@H](CCC3CCCCC3)C(=O)Nc3ccc(F)cc3)cc2)cnn1-c1ccccc1`, for which the remaining at 4 h was found to be 83.5%.

As for `Nc1c(C(=O)NCc2ccc(C(=O)N[C@@H](CCC3CCCCC3)C(=O)NCc3ccncc3)cc2)cnn1-c1ccccc1`, the remaining at 4 h came to 99.5%.

Consider `NC(=O)[C@H](CCC1CCCCC1)NC(=O)c1ccc(CNC(=O)c2cnn(-c3ccccc3)c2N)cc1`, for which the remaining at 4 h came out at 66.9%.

The values above are taken from ChEMBL document CHEMBL4706611, “Selective targeting of the αC and DFG-out pocket in p38 MAPK” (Eur J Med Chem, 2020).
